Converted amounts (≈) assume the structure as drawn. Positions of bridges follow the written chain, without caps; N, C: chain ends. Non-standard residues stand in square brackets, D forms with d. Residues, ends and D or L forms follow the SMILES beside them. Nle = CCCC[C@H](N)C(=O)O; Orn = NCCC[C@H](N)C(=O)O
How the values were obtained:
Candida albicans [1] = assay: Antimicrobial activity against Candida albicans ATCC […] using in brain heart infusion medium(dil) after 2 hrs at 10 ug/ml; type: functional, ATCC 64549
How it was run: (§1)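 Single-concentration screen: log-phase organisms (~2 × 10^5 cells/ml) incubated 2 h at 37°C in diluted BHI (1/100 of 3.4%, pH 6.7 to 6.9) with 25 μg/ml peptide (10 μg/ml for E. coli O6 and C. albicans); viable counts on blood agar; scored as ≥99% killed or not; duplicates.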

Escherichia coli [2] = assay: Antimicrobial activity against Escherichia coli O6 using in brain heart infusion medium(dil) after 2 hrs at 10 ug/ml; type: functional; how it was run: as §1
Pseudomonas aeruginosa = assay: Antimicrobial activity against Pseudomonas aeruginosa CCUG 551 using in brain heart infusion medium(dil) after 2 hrs at 25 ug/ml; type: functional; how it was run: as §1
Klebsiella pneumoniae = assay: Antimicrobial activity against Klebsiella pneumoniae CCUG 9997 using in brain heart infusion medium(dil) after 2 hrs at 25 ug/ml; type: functional; how it was run: as §1
Staphylococcus aureus [3] = assay: Antimicrobial activity against Staphylococcus aureus 1800 (CCUG 1800) using in brain heart infusion medium(dil) after 2 hrs at 25 ug/ml; type: functional; how it was run: as §1
[4] = test system: Staphylococcus epidermidis; assay: Antimicrobial activity against Staphylococcus epidermidis CCUG 18000A using in brain heart infusion medium(dil) after 2 hrs at 25 ug/ml; type: functional; how it was run: as §1
Enterococcus faecalis = assay: Antimicrobial activity against Enterococcus faecalis ATCC 19433 using in brain heart infusion medium(dil) after 2 hrs at 25 ug/ml; type: functional; how it was run: as §1
Escherichia coli [5] = assay: Antimicrobial activity against Escherichia coli O14 using in brain heart infusion medium(dil) after 2 hrs at 25 ug/ml; type: functional; how it was run: as §1
Staphylococcus aureus [6] = assay: Antimicrobial activity against methicillin resistant Staphylococcus aureus MRS3525 incubated in bactopeptone; type: functional
How it was run: (§2)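 Log-phase cells (BHI overnight at 37°C with shaking, subcultured 2 h, washed) at about 2 × 10^5 cells/ml final, exposed to twofold peptide dilutions in duplicate or triplicate. Medium: BHIdil (1/100 of 3.4% BHI, pH 6.7–6.9) or 1% Bactopeptone (pH 7.0). 2 h at 37°C, humid. 5-μl drops plated on blood agar overnight for CFU. MMC99 is the lowest concentration giving ≥99% kill.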

Candida albicans [7] = assay: Antimicrobial activity against […] Candida albicans ATCC […] incubated in diluted brain heart infusion medium; type: functional; settings: ATCC 6454; how it was run: as §2
Candida albicans [8] = assay: Antimicrobial activity against Candida albicans ATCC […] incubation in bactopeptone; type: functional; settings: ATCC 64549
How it was run: (§3)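 Microplate killing assay in 1% Bactopeptone (pH 7.0). Log-phase organisms (BHI overnight, 2 h subculture, 37°C, washed), final ~2 × 10^5 cells/ml, with twofold peptide dilutions, 37°C humid chamber 2 h (or 20 h where stated). 5 μl drops plated on blood agar overnight; MMC99 = lowest concentration giving ≥99% inoculum reduction; duplicates.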

[9] = Antimicrobial activity against Escherichia coli O6 K5 incubation in bactopeptone; type: functional; how it was run: as §3
Staphylococcus aureus [10] = assay: Antimicrobial activity against methicillin resistant Staphylococcus aureus MRS3525 incubated in diluted brain heart infusion medium; type: functional; how it was run: as §2
[11] = Antimicrobial activity against Escherichia coli O6 K5 incubated in diluted brain heart infusion medium; type: functional
How it was run: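 Microplate assay in diluted BHI (1/100 of 3.4%, pH 6.7 to 6.9), log-phase cells at ~2 × 10^5 cells/ml, twofold peptide dilutions, 2 h at 37°C in humid chamber; drops plated on blood agar, CFU counted; MMC99 = minimum concentration giving ≥99% killing of inoculum; duplicates.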

Staphylococcus aureus [12] = assay: Antimicrobial activity against Staphylococcus aureus 1800 (CCUG 1800) incubation in bactopeptone; type: functional; how it was run: as §3

Compound: H-EATKCFQWQRNMRKVR-OH
- Activity (Candida albicans [1]): <99%
- Activity (Escherichia coli [2]): >=99%
- Activity (Pseudomonas aeruginosa): <99%
- Activity (Klebsiella pneumoniae): <99%
- Activity (Staphylococcus aureus [3]): >=99%
- Activity [4]: >=99%
- Activity (Enterococcus faecalis): >=99%
- Activity (Escherichia coli [5]): <99%

Compound: H-CFQWQRNARKVR-OH
- MIC99 (Staphylococcus aureus [6]): > 100 µg/mL
- MIC99 (Candida albicans [7]): 25 µg/mL
- MIC99 (Candida albicans [8]): 50 µg/mL
- MIC99 [9]: 50 µg/mL
- MIC99 (Staphylococcus aureus [10]): 3.5 µg/mL
- MIC99 [11]: 12 µg/mL

Compound: CCCC[C@H](NC(=O)[C@H](CCCNC(=N)N)NC(=O)[C@H](CCC(N)=O)NC(=O)[C@H](Cc1c[nH]c2ccccc12)NC(=O)[C@H](CCC(N)=O)NC(=O)[C@H](Cc1ccccc1)NC(=O)[C@@H](N)CS)C(=O)N[C@@H](CCSC)C(=O)N[C@@H](CCCNC(=N)N)C(=O)N[C@@H](CCCCN)C(=O)N[C@H](C(=O)N[C@@H](CCCNC(=N)N)C(=O)O)C(C)C (H-CFQWQR[Nle]MRKVR-OH)
- MIC99 (Staphylococcus aureus [12]): 50 µg/mL (≈ 30.3 µM)
- MIC99 (Candida albicans [8]): 50 µg/mL (≈ 30.3 µM)
- MIC99 [9]: 50 µg/mL (≈ 30.3 µM)

Compound: CC[C@H](C)[C@H](NC(=O)[C@@H]1CSSC[C@H](NC(=O)[C@H](CCCCN)NC(=O)[C@@H](NC(=O)[C@H](C)NC(=O)[C@H](CCC(=O)O)NC(C)=O)[C@@H](C)O)C(=O)N[C@@H](Cc2ccccc2)C(=O)N[C@@H](C)C(=O)N[C@@H](Cc2c[nH]c3ccccc23)C(=O)N[C@@H](CCC(N)=O)C(=O)N[C@@H](CCCNC(=N)N)C(=O)N[C@@H](CC(N)=O)C(=O)N[C@@H](CCSC)C(=O)N[C@@H](CCCNC(=N)N)C(=O)N[C@@H](CCCCN)C(=O)N[C@@H](C(C)C)C(=O)N[C@@H](CCCNC(=N)N)C(=O)NCC(=O)N2CCC[C@H]2C(=O)N2CCC[C@H]2C(=O)N[C@@H](C(C)C)C(=O)N[C@@H](CO)C(=O)N1)C(=O)N[C@@H](CCCCN)C(=O)N[C@@H](CCCNC(=N)N)C(N)=O (Ac-EATKCFAWQRNMRKVRGPPVSCIKR-NH2; disulfide 5-22)
- MIC99 (Staphylococcus aureus [12]): 100 µg/mL (≈ 33.3 µM)
- MIC99 (Candida albicans [8]): > 200 µg/mL
- MIC99 [9]: > 100 µg/mL

Compound: H-CFQWQANMRKVR-OH
- MIC99 (Candida albicans [7]): 12 µg/mL
- MIC99 (Staphylococcus aureus [10]): 7 µg/mL
- MIC99 [11]: 12 µg/mL

Compound: CSCC[C@H](NC(=O)[C@H](CCCN)NC(=O)[C@H](CCCNC(=N)N)NC(=O)[C@H](CCC(N)=O)NC(=O)[C@H](Cc1c[nH]c2ccccc12)NC(=O)[C@H](CCC(N)=O)NC(=O)[C@H](Cc1ccccc1)NC(=O)[C@@H](N)CS)C(=O)N[C@@H](CCCNC(=N)N)C(=O)N[C@@H](CCCCN)C(=O)N[C@H](C(=O)N[C@@H](CCCNC(=N)N)C(=O)O)C(C)C (H-CFQWQR[Orn]MRKVR-OH)
- MIC99 (Staphylococcus aureus [12]): 50 µg/mL (≈ 30.3 µM)
- MIC99 (Candida albicans [8]): 25 µg/mL (≈ 15.1 µM)
- MIC99 [9]: 25 µg/mL (≈ 15.1 µM)

Compound: H-FQWQRNMRKVR-OH
- Activity (Candida albicans [1]): <99%
- Activity (Escherichia coli [2]): <99%
- Activity (Pseudomonas aeruginosa): <99%
- Activity (Klebsiella pneumoniae): >=99%
- Activity (Staphylococcus aureus [3]): >=99%
- Activity [4]: <99%
- Activity (Enterococcus faecalis): <99%
- Activity (Escherichia coli [5]): <99%

Compound: H-AFQWQRNMRKVR-OH
- MIC99 (Staphylococcus aureus [6]): > 100 µg/mL
- MIC99 (Candida albicans [7]): 12 µg/mL
- MIC99 (Candida albicans [8]): > 100 µg/mL
- MIC99 [9]: > 100 µg/mL
- MIC99 (Staphylococcus aureus [10]): 14 µg/mL
- MIC99 [11]: > 25 µg/mL

Compound: H-CFQAQRNMRKVR-OH
- MIC99 (Staphylococcus aureus [6]): > 100 µg/mL
- MIC99 (Candida albicans [7]): 12 µg/mL
- MIC99 (Candida albicans [8]): > 100 µg/mL
- MIC99 [9]: > 100 µg/mL
- MIC99 (Staphylococcus aureus [10]): 14 µg/mL
- MIC99 [11]: 25 µg/mL

Compound: H-PEATKCFQWQRNMRKVR-OH
- Activity (Candida albicans [1]): <99%
- Activity (Escherichia coli [2]): <99%
- Activity (Pseudomonas aeruginosa): <99%
- Activity (Klebsiella pneumoniae): <99%
- Activity (Staphylococcus aureus [3]): >=99%
- Activity [4]: >=99%
- Activity (Enterococcus faecalis): >=99%
- Activity (Escherichia coli [5]): <99%

Compound: H-CFAWQRNMRKVR-OH
- MIC99 (Staphylococcus aureus [6]): 100 µg/mL
- MIC99 (Candida albicans [7]): 6 µg/mL
- MIC99 (Candida albicans [8]): 25 µg/mL
- MIC99 [9]: 50 µg/mL
- MIC99 (Staphylococcus aureus [10]): 3.5 µg/mL
- MIC99 [11]: 6 µg/mL

Compound: H-ATKCFQWQRNMRKVR-OH
- Activity (Candida albicans [1]): >=99%
- Activity (Escherichia coli [2]): >=99%
- Activity (Pseudomonas aeruginosa): >=99%
- Activity (Klebsiella pneumoniae): >=99%
- Activity (Staphylococcus aureus [3]): >=99%
- Activity [4]: >=99%
- Activity (Enterococcus faecalis): >=99%
- Activity (Escherichia coli [5]): >=99%

Compound: H-CFQWKRNMRKVR-OH
- MIC99 (Staphylococcus aureus [12]): 25 µg/mL
- MIC99 (Candida albicans [8]): 25 µg/mL
- MIC99 [9]: 25 µg/mL
